{"source": "paper PMC9435035", "about": "(ACS Omega, 2022)", "key": {"α-glucosidase": {"molecular_target": "α-glucosidase (Saccharomyces cerevisiae, UniProt P53341)", "sequence (P53341 whole entry)": "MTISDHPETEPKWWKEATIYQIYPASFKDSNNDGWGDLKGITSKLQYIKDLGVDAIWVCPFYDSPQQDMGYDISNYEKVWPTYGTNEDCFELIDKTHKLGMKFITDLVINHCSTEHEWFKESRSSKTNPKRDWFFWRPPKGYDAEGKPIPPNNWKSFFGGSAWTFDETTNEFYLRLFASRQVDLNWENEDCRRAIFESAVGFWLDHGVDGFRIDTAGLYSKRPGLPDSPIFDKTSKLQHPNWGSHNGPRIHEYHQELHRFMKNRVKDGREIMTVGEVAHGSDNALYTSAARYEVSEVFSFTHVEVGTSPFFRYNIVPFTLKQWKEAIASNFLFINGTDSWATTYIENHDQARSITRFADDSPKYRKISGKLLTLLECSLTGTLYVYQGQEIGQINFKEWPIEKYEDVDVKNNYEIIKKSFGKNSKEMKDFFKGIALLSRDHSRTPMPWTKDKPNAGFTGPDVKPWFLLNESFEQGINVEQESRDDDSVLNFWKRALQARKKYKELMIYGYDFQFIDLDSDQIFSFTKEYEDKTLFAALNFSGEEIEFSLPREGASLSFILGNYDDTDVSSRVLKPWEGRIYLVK", "experiment": "α-glucosidase inhibitory activity", "assay_type": "biochemical", "settings": "read-out: glucosidase inhibition IC50 ± SEM; mean ± SEM"}, "Balb/C mice": {"system": "Balb/C mice", "experiment": "acute toxicity study in mice", "assay_type": "in vivo", "how_it_was_run": "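Two-phase modified Lorke protocol in Balb/C mice (20–25 g), four per group. Phase 1: control given Tween-80 (2%); other groups received oral test compound at 100, 500 or 1000 mg/kg. Phase 2: oral doses of 1250, 1500 and 2000 mg/kg. Animals observed for the first 24 h, then daily for 2 weeks for diarrhea, convulsions, lethargy, sleeping, salivation and tremors, with mortality monitored.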"}, "[1]": {"system": "overnight fasted normal rats", "experiment": "oral glucose tolerance test", "assay_type": "in vivo, Wistar albino rats", "settings": "OGTT, glucose 3 g/kg oral"}, "[2]": {"system": "streptozotocin-induced diabetic Wistar rats", "experiment": "antidiabetic activity: blood glucose in STZ-induced diabetes", "assay_type": "in vivo, Wistar albino rats", "how_it_was_run": "(§1)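 Male Wistar albino rats (170–200 g, 8–10 weeks), fasted overnight, given STZ 50 mg/kg i.p. in 0.1 M citrate buffer, then 10% glucose for 3 days. Tail-vein glucose by glucometer at 72 h; >250 mg/dL counted as diabetic. Body weight and blood glucose on days 1, 7, 14, 21 and 28. Means ± SEM, one-way ANOVA with Dunnett's test.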"}, "[3]": {"experiment": "body weight of STZ-induced diabetic rats", "assay_type": "in vivo, Wistar albino rats", "settings": "for body weight, day 1: day 1, in g (unit assumed); for body weight, day 7: day 7, in g (unit assumed); for body weight, day 14: day 14, in g (unit assumed); for body weight, day 21: day 21, in g (unit assumed); for body weight, day 28: day 28, in g (unit assumed)", "how_it_was_run": "as §1"}, "[4]": {"system": "streptozotocin-induced diabetic Wistar rats", "experiment": "serum profile", "assay_type": "in vivo, Wistar albino rats", "settings": "STZ-diabetic rats; for (ALP) IU / (SGOT) IU / (SGPT) IU: serum", "how_it_was_run": "(§2)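 STZ-diabetic Wistar rats (n = 8 per group) received test compound at 10 or 20 mg/kg p.o., or glibenclamide 500 μg/kg p.o., once daily for 28 days; controls received vehicle. On day 28, rats were anesthetised with pentobarbital sodium (35 mg/kg) and blood was drawn by cardiac puncture. Serum ALP, SGPT, SGOT, LDL, HDL, TG, total cholesterol, creatinine and insulin were measured. Means ± SEM, one-way ANOVA with Dunnett's test.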"}, "[5]": {"system": "streptozotocin-induced diabetic Wistar rats", "experiment": "lipid profile in streptozotocin-induced diabetes", "assay_type": "in vivo, Wistar albino rats", "settings": "STZ-diabetic rats; 0.5 mg/kg for 28 days", "how_it_was_run": "as §2"}}}
{"compound": "2-(4-Ethoxyphenyl)-4-(p-tolyl)-2,3-dihydrobenzo[b][1,5]thiazepine [8B]", "values": [{"measurement": "IC50", "setting": "α-glucosidase", "result": "9.44 ± 0.83", "unit": "µM"}]}
{"compound": "4-(4-(p-Tolyl)-2,3-dihydrobenzo[b][1,5]thiazepin-2-yl)benzoic acid [7B]", "values": [{"measurement": "IC50", "setting": "α-glucosidase", "result": "3.96 ± 0.42", "unit": "µM"}, {"measurement": "mortality", "setting": "Balb/C mice; maximum oral dose of 2000 mg/kg (b.w.)", "result": "no mortality"}, {"measurement": "toxic effects (diarrhea, convulsions, lethargy, sleeping, salivation, tremor)", "setting": "Balb/C mice; oral up to 2000 mg/kg, observed daily for 2 weeks", "result": "no toxic effects"}, {"measurement": "blood glucose level, 0 min", "setting": "[1]; dose 10 mg/kg", "result": "104.01 ± 4.97", "unit": "mg/dL"}, {"measurement": "blood glucose level, 30 min", "setting": "[1]; dose 10 mg/kg", "result": "120.71 ± 5.01", "unit": "mg/dL"}, {"measurement": "blood glucose level, 60 min", "setting": "[1]; dose 10 mg/kg", "result": "120.90 ± 4.54", "unit": "mg/dL"}, {"measurement": "blood glucose level, 90 min", "setting": "[1]; dose 10 mg/kg", "result": "116.52 ± 4.11", "unit": "mg/dL"}, {"measurement": "blood glucose level, 120 min", "setting": "[1]; dose 10 mg/kg", "result": "109.25 ± 4.91", "unit": "mg/dL"}, {"measurement": "blood glucose level, 0 min", "setting": "[1]; dose 20 mg/kg", "result": "103.88 ± 4.04", "unit": "mg/dL"}, {"measurement": "blood glucose level, 30 min", "setting": "[1]; dose 20 mg/kg", "result": "117.41 ± 4.70", "unit": "mg/dL"}, {"measurement": "blood glucose level, 60 min", "setting": "[1]; dose 20 mg/kg", "result": "114.22 ± 4.97", "unit": "mg/dL"}, {"measurement": "blood glucose level, 90 min", "setting": "[1]; dose 20 mg/kg", "result": "117.01 ± 4.66", "unit": "mg/dL"}, {"measurement": "blood glucose level, 120 min", "setting": "[1]; dose 20 mg/kg", "result": "108.91 ± 4.87", "unit": "mg/dL"}, {"measurement": "blood glucose level, day 1", "setting": "[2]; 10 mg/kg p.o. once daily", "result": "377.08 ± 5.01", "unit": "mg/dL"}, {"measurement": "blood glucose level, day 7", "setting": "[2]; 10 mg/kg p.o. once daily", "result": "290.20 ± 4.93", "unit": "mg/dL"}, {"measurement": "blood glucose level, day 14", "setting": "[2]; 10 mg/kg p.o. once daily", "result": "215.76 ± 5.03", "unit": "mg/dL"}, {"measurement": "blood glucose level, day 21", "setting": "[2]; 10 mg/kg p.o. once daily", "result": "153.19 ± 4.66", "unit": "mg/dL"}, {"measurement": "blood glucose level, day 28", "setting": "[2]; 10 mg/kg p.o. once daily, day 28", "result": "136.51 ± 5.19", "unit": "mg/dL"}, {"measurement": "blood glucose level, day 1", "setting": "[2]; 20 mg/kg p.o. once daily", "result": "374.21 ± 4.12", "unit": "mg/dL"}, {"measurement": "blood glucose level, day 7", "setting": "[2]; 20 mg/kg p.o. once daily", "result": "238.39 ± 5.11", "unit": "mg/dL"}, {"measurement": "blood glucose level, day 14", "setting": "[2]; 20 mg/kg p.o. once daily", "result": "171.44 ± 4.98", "unit": "mg/dL"}, {"measurement": "blood glucose level, day 21", "setting": "[2]; 20 mg/kg p.o. once daily", "result": "134.20 ± 5.03", "unit": "mg/dL"}, {"measurement": "blood glucose level, day 28", "setting": "[2]; 20 mg/kg p.o. once daily, day 28, 20 mg/kg", "result": "112.97 ± 4.56", "unit": "mg/dL"}, {"measurement": "body weight, day 1", "setting": "[3]; 10 mg/kg", "result": "191.1 ± 4.07"}, {"measurement": "body weight, day 7", "setting": "[3]; 10 mg/kg", "result": "188.2 ± 4.57"}, {"measurement": "body weight, day 14", "setting": "[3]; 10 mg/kg", "result": "185.6 ± 4.90"}, {"measurement": "body weight, day 21", "setting": "[3]; 10 mg/kg", "result": "184.1 ± 4.71"}, {"measurement": "body weight, day 28", "setting": "[3]; 10 mg/kg", "result": "183.7 ± 4.32"}, {"measurement": "body weight, day 1", "setting": "[3]; 20 mg/kg", "result": "188.9 ± 4.67"}, {"measurement": "body weight, day 7", "setting": "[3]; 20 mg/kg", "result": "190.8 ± 4.21"}, {"measurement": "body weight, day 14", "setting": "[3]; 20 mg/kg", "result": "188.1 ± 4.62"}, {"measurement": "body weight, day 21", "setting": "[3]; 20 mg/kg", "result": "185.2 ± 3.91"}, {"measurement": "body weight, day 28", "setting": "[3]; 20 mg/kg", "result": "186.1 ± 4.58"}, {"measurement": "insulin level", "setting": "[4]; 10 mg/kg for 28 days", "result": "0.621 ± 0.37", "unit": "ng/mL"}, {"measurement": "serum creatinine", "setting": "[4]; 10 mg/kg for 28 days, 10 mg/kg", "result": "0.85 ± 0.37", "unit": "mg/dL"}, {"measurement": "(ALP) IU", "setting": "[4]; 10 mg/kg for 28 days, 10 mg/kg", "result": "217.14 ± 4.61", "unit": "IU"}, {"measurement": "(SGOT) IU", "setting": "[4]; 10 mg/kg for 28 days, 10 mg/kg", "result": "26.71 ± 1.91", "unit": "IU"}, {"measurement": "(SGPT) IU", "setting": "[4]; 10 mg/kg for 28 days, 10 mg/kg", "result": "27.07 ± 2.77", "unit": "IU"}, {"measurement": "insulin level", "setting": "[4]; 20 mg/kg for 28 days", "result": "0.639 ± 0.29", "unit": "ng/mL"}, {"measurement": "serum creatinine", "setting": "[4]; 20 mg/kg for 28 days, 20 mg/kg", "result": "0.79 ± 0.31", "unit": "mg/dL"}, {"measurement": "(ALP) IU", "setting": "[4]; 20 mg/kg for 28 days, 20 mg/kg", "result": "209.01 ± 4.29", "unit": "IU"}, {"measurement": "(SGOT) IU", "setting": "[4]; 20 mg/kg for 28 days, 20 mg/kg", "result": "23.08 ± 2.11", "unit": "IU"}, {"measurement": "(SGPT) IU", "setting": "[4]; 20 mg/kg for 28 days, 20 mg/kg", "result": "23.91 ± 2.21", "unit": "IU"}]}
{"compound": "COc1ccc(Cl)cc1C(=O)NCCc1ccc(S(=O)(=O)NC(=O)NC2CCCCC2)cc1", "note": "[glibenclamide, reference compound]", "values": [{"measurement": "blood glucose level, 0 min", "setting": "[1]; dose 0.5 mg/kg", "result": "102.03 ± 4.22", "unit": "mg/dL"}, {"measurement": "blood glucose level, 30 min", "setting": "[1]; dose 0.5 mg/kg", "result": "103.92 ± 5.01", "unit": "mg/dL"}, {"measurement": "blood glucose level, 60 min", "setting": "[1]; dose 0.5 mg/kg", "result": "108.71 ± 4.21", "unit": "mg/dL"}, {"measurement": "blood glucose level, 90 min", "setting": "[1]; dose 0.5 mg/kg", "result": "101.86 ± 4.21", "unit": "mg/dL"}, {"measurement": "blood glucose level, 120 min", "setting": "[1]; dose 0.5 mg/kg", "result": "104.12 ± 4.67", "unit": "mg/dL"}, {"measurement": "blood glucose level, day 1", "setting": "[2]; 0.5 mg/kg p.o.", "result": "352.28 ± 4.11", "unit": "mg/dL"}, {"measurement": "blood glucose level, day 7", "setting": "[2]; 0.5 mg/kg p.o.", "result": "231.12 ± 4.29", "unit": "mg/dL"}, {"measurement": "blood glucose level, day 14", "setting": "[2]; 0.5 mg/kg p.o.", "result": "151.43 ± 4.09", "unit": "mg/dL"}, {"measurement": "blood glucose level, day 21", "setting": "[2]; 0.5 mg/kg p.o.", "result": "118.87 ± 4.03", "unit": "mg/dL"}, {"measurement": "blood glucose level, day 28", "setting": "[2]; 0.5 mg/kg p.o., day 28", "result": "101.68 ± 4.19", "unit": "mg/dL"}, {"measurement": "body weight, day 1", "setting": "[3]; 0.5 mg/kg", "result": "187.4 ± 4.57"}, {"measurement": "body weight, day 7", "setting": "[3]; 0.5 mg/kg", "result": "190.2 ± 3.98"}, {"measurement": "body weight, day 14", "setting": "[3]; 0.5 mg/kg", "result": "177.1 ± 4.21"}, {"measurement": "body weight, day 21", "setting": "[3]; 0.5 mg/kg", "result": "183.7 ± 4.33"}, {"measurement": "body weight, day 28", "setting": "[3]; 0.5 mg/kg", "result": "185.1 ± 4.48"}, {"measurement": "HDL", "setting": "[5]", "result": "65.90 ± 2.71", "unit": "mg/dL"}, {"measurement": "LDL", "setting": "[5]", "result": "96.12 ± 4.31", "unit": "mg/dL"}, {"measurement": "TG", "setting": "[5]", "result": "105.43 ± 4.31", "unit": "mg/dL"}, {"measurement": "total CH", "setting": "[5]", "result": "122.09 ± 4.89", "unit": "mg/dL"}, {"measurement": "insulin level", "setting": "[4]; 0.5 mg/kg for 28 days", "result": "0.754 ± 0.33", "unit": "ng/mL"}, {"measurement": "serum creatinine", "setting": "[4]; 0.5 mg/kg for 28 days", "result": "0.57 ± 0.23", "unit": "mg/dL"}, {"measurement": "(ALP) IU", "setting": "[4]; 0.5 mg/kg for 28 days", "result": "185.32 ± 5.71", "unit": "IU"}, {"measurement": "(SGOT) IU", "setting": "[4]; 0.5 mg/kg for 28 days", "result": "20.68 ± 2.01", "unit": "IU"}, {"measurement": "(SGPT) IU", "setting": "[4]; 0.5 mg/kg for 28 days", "result": "19.63 ± 2.11", "unit": "IU"}]}
